A selection: hits, their analogues and other compounds. The true share with any hit is near 1.5%.
PG9 binder = binds the HIV-1 gp120 antibody PG9. AID 624416. inhibition, % at 6.7 µM. TR-FRET gp120-PG9 antibody binding. hit rate 0.43% among 360,000; in the data active means inhibition above about 8.5%
Rev-erbA mod = modulators of human Rev-erb alpha DNA binding; P20393; Rev-erbα–FITC-DNA binding, fluorescence polarization, 90 min; activity, % at 10 µM; hit rate 0.79% among 370,000; AID 1259318;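 active means activity above about 14%, limit read from the data; passing the limit was not always enough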;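 further: 0% = DMSO wells with 35 nM protein and 100% = DMSO wells with 750 nM protein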
Target sequence (P20393 whole entry, looked up): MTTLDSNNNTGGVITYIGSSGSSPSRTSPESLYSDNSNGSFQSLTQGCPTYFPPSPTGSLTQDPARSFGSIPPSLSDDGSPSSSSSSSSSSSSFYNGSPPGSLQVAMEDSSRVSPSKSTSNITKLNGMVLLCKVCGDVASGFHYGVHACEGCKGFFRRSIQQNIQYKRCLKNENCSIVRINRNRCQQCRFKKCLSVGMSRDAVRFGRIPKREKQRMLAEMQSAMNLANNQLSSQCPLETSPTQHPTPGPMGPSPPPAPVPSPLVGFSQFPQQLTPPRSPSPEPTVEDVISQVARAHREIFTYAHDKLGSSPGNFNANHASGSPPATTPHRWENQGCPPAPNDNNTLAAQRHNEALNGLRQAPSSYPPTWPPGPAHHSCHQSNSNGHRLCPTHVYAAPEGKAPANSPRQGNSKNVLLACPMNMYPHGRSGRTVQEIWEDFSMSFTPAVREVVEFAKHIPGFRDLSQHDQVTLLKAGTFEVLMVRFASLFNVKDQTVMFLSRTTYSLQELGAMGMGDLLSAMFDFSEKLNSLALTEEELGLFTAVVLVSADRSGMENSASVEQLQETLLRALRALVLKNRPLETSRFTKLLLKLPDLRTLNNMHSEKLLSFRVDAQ
NR2E3 ag-1 = agonists of human nuclear receptor NR2E3; Q9Y5X4; GST-NR2E3/biotin-RetCOR TR-FRET, 1536-well; inhibition of corepressor binding, % at 4.78 µM; hit rate 0.12% among 320,000; AID 2300;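 active means percent inhibition above the cutoff of mean plus 3 SD of all tested compounds, set per screening campaign, cut at about 20% in these data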;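 further: 0% = DMSO wells and 100% = biotin wells as full block of FRET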
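System: GST-tagged NR2E3 plus biotinylated RetCOR corepressor; Amount: 1.35 nM GST-tagged NR2E3 final; Dosing: single nominal compound dose of 4.8 µM; Schedule: 5 h incubation at 4 °C; Technique: TR-FRET with europium anti-GST and streptavidin-D2, 340 nm excitation; Controls: biotin wells as high control, 0.6% DMSO wells as low control.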
NR2E3 ag-2 = human photoreceptor-specific nuclear receptor agonism | Q9Y5X4 | CHO-S Gal4-NCOR/VP16-NR2E3 two-hybrid, luciferase | inhibition of corepressor binding, % at 3.98 µM | hit rate 0.35% among 360,000 | AID 602229;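 active means inhibition above the mean of all tested compounds plus 3 SD, cut at about 70% in these data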;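 further: 0% = DMSO with NR2E3 transfected cells and 100% = cells lacking NR2E3 construct; higher means lower luciferase signal from less NR2E3 corepressor binding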
PG9 bind confirm = PG9 antibody binding, confirmed; hit rate 90% among 1,500; shares compounds with PG9 binder; inhibition, % at 6.7 µM; TR-FRET PG9 antibody binding, biochemical; AID 651571; in the data active means inhibition above about 9%
PGV04 counter = counter-screen for PG9 binders: binding control antibody PGV04; shares compounds with PG9 binder; TR-FRET PGV04 antibody-gp120 binding, biochemical; inhibition, % at 6.7 µM; hit rate 95% among 1,500; AID 651604; in the data active means inhibition above about 9.5%
PG9 binder DR = PG9 antibody binding, dose response | shares compounds with PG9 binder | TR-FRET PG9 antibody-gp120 binding inhibition | IC50, µM | 95 tested, under 10 active | AID 651848; in the data active means IC50 below about 10 µM
PGV04 DR counter = PGV04 binding, dose response counter-screen; shares compounds with PG9 binder; TR-FRET binding to control antibody PGV04; IC50, µM; hit rate 20% among 95; AID 651937
PG126 DR counter = binds control antibody PG126 in PG9 counter-screen; shares compounds with PG9 binder; TR-FRET binding to antibody PG126, counterscreen; IC50, µM; hit rate 20% among 95; AID 651939
NR1D1 mod conf = confirmation of modulators of human Rev-erb alpha DNA binding | shares compounds with Rev-erbA mod | Rev-erb alpha FITC-DNA binding, fluorescence polarization, 90 min | activation, % at 25 µM | hit rate 61% among 3,000 | AID 1259319;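 active means activation at or above a set limit, or at least 3 SD above the negative control mean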;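 further: 0% = 35 nM protein with DMSO and 100% = 750 nM protein high control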
RORg counter = affects RORgamma DNA binding in a Rev-erb alpha counter-screen; shares compounds with Rev-erbA mod; purified RORgamma protein-FITC-DNA binding, fluorescence polarization; IC50, µM; hit rate 8% among 910; AID 1259320;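 active means Compounds whose fitted half-maximal concentration for disrupting protein-DNA binding is below 10 micromolar; the record names Rev-erb in its text, so the target is in doubt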
An asterisk follows results filed as active; i = inactive; / = not tested or not shown. Unless noted, no stated cut-off is given here; in the data, active means IC50 below about 9 µM; inactive means the rest.

SMILES	PG9 binder	Rev-erbA mod	NR2E3 ag-1	NR2E3 ag-2	PG9 bind confirm	PGV04 counter	others
COCCn1c(C)cc(C(=O)CSc2ccc(NC(C)=O)cc2)c1C	0	-3	-3	-32	/	/
CCOC(=O)c1cnc2cc(-c3ccc(Br)cc3)nn2c1C	9.4*	18*	2	-35	6	7	NR1D1 mod conf=10
Cc1cc(C)c2c(N)c(C(=O)Nc3ccccc3Br)sc2n1	9.1*	38*	-10	-82	23*	38*	NR1D1 mod conf=28*
COc1ccc(-c2ccc3oc(-c4ccsc4)cc(=O)c3c2)cn1	-1	-1	/	-79	/	/
CSc1ncccc1C(=O)OCC(=O)Nc1ccc(Cl)cn1	17*	-3	/	-15	9.9*	15*
COC(=O)[C@]12CCCCC=C1N(Cc1ccc(OC)cc1)C(=O)[C@@H]2CC(=O)NCc1cccc(C(F)(F)F)c1	/	4	/	/	/	/
O=c1sc(N2CCN(c3ccc(F)cc3)CC2)nc2ccsc12	23*	146*	-1	-54	57*	83*	NR1D1 mod conf=96*;RORg counter=>40
N#CC1=C(N)Oc2cc3ccccc3cc2C1c1cccs1 (stereo not given)	-2	0	4	-59	/	/
COCCNc1nc2c(S(=O)(=O)c3cc(C)ccc3C)nnn2c2ccccc12	46*	45*	4	-7	29*	55*	NR1D1 mod conf=19*
COc1cccc(C(=O)Nc2ccc3c(C)cc(=O)oc3c2)c1	9.7*	20*	/	-172	21*	31*	NR1D1 mod conf=0
CC(C)(C)OC(=O)CC[C@@H](C(=O)NCCCCCCCCCCC(=O)N1CCN(C(=O)OC(C)(C)C)CC1)n1cc(CCCCCNC(=O)OC(C)(C)C)nn1	2	7	3	-3	/	/
CCC(C)[C@@H](C(=O)OC)N(Cc1cn(Cc2ccccc2)nn1)S(=O)(=O)c1ccccc1Br (stereo not given in full)	/	4	/	/	/	/
COC(=O)[C@]12C[C@H](CC(=O)NCc3ccccc3)C(=O)N(CCC3=CCCCC3)C1=C[C@H](C1CCCC1)O[C@@H]2C	/	-3	/	/	/	/
COC(=O)c1ccc2nc(-c3ccc(F)cc3)c(Cc3ccccc3C(F)(F)F)n2c1	0	21*	/	-3	/	/	NR1D1 mod conf=-5
C[C@H]1[C@@H](N(C)CC2CCCCC2)CC[C@@]23CCCN2C(=O)CCC[C@@H]13	/	3	/	/	/	/
CNc1nn(-c2cccc(Cl)c2)nc1N	21*	1	-3	-75	21*	27*
CCCc1nc(SCC(=O)Nc2nnc(CC)s2)c2c(C)c(C)sc2n1	12*	26*	1	1	18*	16*	PG9 binder DR=>67;PGV04 DR counter=i;PG126 DR counter=i;NR1D1 mod conf=15
O=[N+]([O-])O[C@@H]1CO[C@H]2[C@@H]1OC[C@@H]2O	/	-10	/	/	/	/
S=c1[nH]cc(-c2ccc(Cl)cc2)n1Cc1ccccc1	16*	26*	1	1	17*	21*	NR1D1 mod conf=13
O=C(NC1CCC1)c1ccc(C#Cc2cccc(F)c2)cn1	/	-1	/	/	/	/
CCOC(=O)CSc1nc(N)c(C#N)c(-c2ccc(OC)cc2)c1C#N	63*	76*	1	-21	68*	23*	PG9 binder DR=7.6*;PGV04 DR counter=6.1*;PG126 DR counter=7*;NR1D1 mod conf=55*
O=C(OC12CCCN(C1)/C(=C/c1ccc(Cl)cc1)C2)c1ccc(Cl)cc1 (stereo not given)	/	-3	/	/	/	/
COCCn1c(SCC(=O)Nc2cccc(OC)c2)nc2c(oc3ccccc32)c1=O	0	-5	0	-6	/	/
COC(=O)C1CN(Cc2cn(Cc3ccccc3)nn2)CCS(=O)(=O)N1Cc1ccc(OC)cc1 (stereo not given)	/	2	/	/	/	/
O=C(Cn1[nH]c(=O)c2ccccc2c1=O)NCC1COc2ccccc2O1 (stereo not given)	-1	4	1	2	/	/
SMILES	PG9 binder	Rev-erbA mod	NR2E3 ag-1	NR2E3 ag-2	PG9 bind confirm	PGV04 counter	others
COc1ccccc1N1C(=O)C2C(C(=O)c3ccccc3)=NN(c3ccc(Br)cc3)C2C1=O (stereo not given)	13*	66*	8	-5	17*	28*	NR1D1 mod conf=21*
CCc1nc(SCC(=O)Nc2ccc3c(c2)OCCO3)c2oc3ccccc3c2n1	50*	172*	-1	-7	68*	83*	NR1D1 mod conf=169*;RORg counter=i
Cc1cccc(Cl)c1NC(=S)NN	-3	2	2	-29	/	/
CC1CCCCC1NC(=O)CSC1=Nc2ccccc2C2CC=NN12 (stereo not given)	0	0	1	-5	/	/
COC(=O)c1c(-c2ccccc2)csc1NC(=O)c1ccco1	17*	19*	1	-85	9.8*	14*	NR1D1 mod conf=15
Cn1cncc1[C@@](N)(c1ccc(Cl)cc1)c1ccc2c(c1)c(-c1cccc(Cl)c1)cc(=O)n2C	/	14	/	/	/	/
COc1ccc(-c2c(C#N)c(N)nc(Sc3ccc(Cl)cc3)c2C#N)cc1	31*	83*	6	-12	97*	95*	PG9 binder DR=8.5*;PGV04 DR counter=4.4*;PG126 DR counter=4.9*;NR1D1 mod conf=48*;RORg counter=>40
Cc1ccc(Cl)cc1-n1c(SCC(=O)NCCC2=CCCCC2)nc2n[nH]c(C)c2c1=N	14*	29*	-1	-21	15*	20*	NR1D1 mod conf=15
COCCCn1c(=O)/c(=C\c2ccccc2OC(F)F)s/c1=C(/C#N)C(N)=O	-2	2	-2	22	/	/
Fc1ccc(-c2cc(-c3nnc4sc(-c5ccco5)nn34)[nH]n2)cc1	/	8	/	/	/	/
COc1cccc(Cn2cc(COC(=O)NCCc3ccccc3)nn2)c1	/	-11	/	/	/	/
COc1ccc(-c2cc3nc(NCc4ccc(C)cc4C)n(C)c(=O)c3s2)cc1OC	13*	12	/	-29	13*	20*
O=C(NC1CCCCN(Cc2cccc(F)c2)C1=O)c1cccc(F)c1 (stereo not given)	/	4	/	/	/	/
COc1ccc2ccccc2c1C=NNC(=O)c1cc(-c2ccc(C)cc2)n[nH]1	/	-5	/	/	/	/
COc1cc(C(=O)Nc2cc(Cl)ccc2-n2cncn2)ccc1OC(F)F	10*	31*	-2	6	23*	38*	NR1D1 mod conf=16
Cc1ccc(C)c(Cn2c(=O)n(CCCC(=O)NCc3ccco3)c(=O)c3sccc32)c1	18*	18*	6	4	21*	29*	NR1D1 mod conf=4
O=Cc1ccc(/C=C2\c3ccccc3C(=O)N2c2ccccc2)o1	-4	1	/	/	/	/
Cc1ccc(NC(=O)Cn2nnc(-c3ccccc3F)n2)c(C)c1	/	-1	/	/	/	/
